{
  "source": "ChEMBL document CHEMBL4393708",
  "about": "“Pyridinylimidazoles as dual glycogen synthase kinase 3β/p38α mitogen-activated protein kinase inhibitors” (Eur J Med Chem, 2019)",
  "key": {"[1]": {"molecular_target": "Mitogen-activated protein kinase 14 (Homo sapiens, UniProt Q16539)", "sequence (Q16539 whole entry)": "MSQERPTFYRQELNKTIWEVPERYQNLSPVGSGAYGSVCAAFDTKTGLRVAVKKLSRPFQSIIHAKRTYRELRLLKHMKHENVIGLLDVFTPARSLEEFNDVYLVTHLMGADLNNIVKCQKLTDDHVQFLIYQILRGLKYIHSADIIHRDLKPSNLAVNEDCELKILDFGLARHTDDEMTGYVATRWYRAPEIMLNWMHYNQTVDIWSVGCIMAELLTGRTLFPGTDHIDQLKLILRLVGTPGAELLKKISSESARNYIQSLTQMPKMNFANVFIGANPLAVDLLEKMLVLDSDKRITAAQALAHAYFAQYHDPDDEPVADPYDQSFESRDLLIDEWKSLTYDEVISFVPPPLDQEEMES", "assay": "Inhibition of p38alpha MAPK (unknown origin) using ATF-2 as substrate after 1 hr by ELISA"}, "[2]": {"molecular_target": "T1, Glycogen synthase kinase-3 beta (Homo sapiens, UniProt P49841)", "T1 sequence (P49841 whole entry)": "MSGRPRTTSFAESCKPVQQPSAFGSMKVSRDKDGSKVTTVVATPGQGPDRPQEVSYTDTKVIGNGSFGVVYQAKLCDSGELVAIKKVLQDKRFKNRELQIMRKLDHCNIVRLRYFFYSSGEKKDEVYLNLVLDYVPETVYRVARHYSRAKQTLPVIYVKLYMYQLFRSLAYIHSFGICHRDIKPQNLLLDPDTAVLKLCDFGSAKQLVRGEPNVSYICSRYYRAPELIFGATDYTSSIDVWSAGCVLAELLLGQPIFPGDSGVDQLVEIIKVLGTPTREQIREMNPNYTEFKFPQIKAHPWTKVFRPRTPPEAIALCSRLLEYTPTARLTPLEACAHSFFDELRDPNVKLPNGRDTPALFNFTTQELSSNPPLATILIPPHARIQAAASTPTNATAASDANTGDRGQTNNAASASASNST", "assay": "Competitive inhibition of human recombinant full length GSK3beta using YRRAAVPPSPSLSRHSSPHQ(pS)EDEEE as substrate preincubated with enzyme for 10 mins followed by substrate and 25 uM ATP addition measured after 60 mins by ADP-Glo luminescence assay", "method_in_brief": "(§1)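 Compounds in serial dilutions were preincubated with kinase for 10 min at rt. Substrate/ATP was then added and the reaction ran 60 min at rt. ADP-Glo reagent 60 min, detection reagent 30 min, then luminescence read (500 ms integration).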"}, "[3]": {"molecular_target": "Glycogen synthase kinase-3 alpha (Homo sapiens, UniProt P49840)", "sequence (P49840 whole entry)": "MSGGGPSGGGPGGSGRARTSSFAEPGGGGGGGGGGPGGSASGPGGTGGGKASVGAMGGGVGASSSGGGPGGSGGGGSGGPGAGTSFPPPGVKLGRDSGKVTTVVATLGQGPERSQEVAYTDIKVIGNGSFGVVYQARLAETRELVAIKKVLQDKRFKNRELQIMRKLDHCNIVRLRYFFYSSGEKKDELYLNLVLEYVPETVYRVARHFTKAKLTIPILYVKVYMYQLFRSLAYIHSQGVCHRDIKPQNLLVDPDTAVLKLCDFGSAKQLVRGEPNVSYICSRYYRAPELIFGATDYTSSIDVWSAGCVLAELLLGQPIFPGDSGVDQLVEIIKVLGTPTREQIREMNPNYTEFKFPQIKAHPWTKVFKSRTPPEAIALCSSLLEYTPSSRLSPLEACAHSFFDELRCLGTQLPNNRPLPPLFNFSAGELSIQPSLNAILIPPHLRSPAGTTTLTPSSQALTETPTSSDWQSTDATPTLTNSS", "assay": "Inhibition of human recombinant full length GSK3alpha using YRRAAVPPSPSLSRHSSPHQ(pS)EDEEE as substrate preincubated with enzyme for 10 mins followed by substrate and 25 uM ATP addition measured after 60 mins by ADP-Glo luminescence assay", "method_in_brief": "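Recombinant human GSK3α at 0.50 ng/µL, 25 µM ATP, 0.2 µg/µL substrate G50-58, serial compound dilutions. Kinase was preincubated with compound 10 min at rt, then run 60 min at rt after substrate/ATP addition. ADP-Glo reagent 60 min, detection reagent 30 min, luminescence read. Uninhibited-kinase and ATP/substrate-only controls were included.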"}, "[4]": {"molecular_target": "T1, Glycogen synthase kinase-3 beta", "assay": "Competitive inhibition of human recombinant full length GSK3beta using YRRAAVPPSPSLSRHSSPHQ(pS)EDEEE as substrate preincubated with enzyme for 10 mins followed by substrate and 100 uM ATP addition measured after 60 mins by ADP-Glo luminescence assay", "method_in_brief": "as §1, with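 “Recombinant human GSK3β at 0.58 ng/µL with 0.2 µg/µL substrate G50-58; ATP at 25 µM, 100 µM or 500 µM, each as its line states. Compounds” for “Compounds”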"}, "[5]": {"molecular_target": "T1, Glycogen synthase kinase-3 beta", "assay": "Competitive inhibition of human recombinant full length GSK3beta using YRRAAVPPSPSLSRHSSPHQ(pS)EDEEE as substrate preincubated with enzyme for 10 mins followed by substrate and 500 uM ATP addition measured after 60 mins by ADP-Glo luminescence assay", "method_in_brief": "as §1, with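 “Recombinant human GSK3β at 0.58 ng/µL with 0.2 µg/µL substrate G50-58; ATP at 25 µM, 100 µM or 500 µM, each as its line states. Compounds” for “Compounds”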"}, "[6]": {"assay": "Metabolic stability in human liver microsomes assessed as parent compound remaining after 10 mins by LC-MS analysis relative to control", "type": "ADME, Microsome", "conditions": "read-out: Stability"}, "[7]": {"assay": "Metabolic stability in human liver microsomes assessed as parent compound remaining after 20 mins by LC-MS analysis relative to control", "type": "ADME, Microsome", "conditions": "read-out: Stability"}, "[8]": {"assay": "Metabolic stability in human liver microsomes assessed as parent compound remaining after 30 mins by LC-MS analysis relative to control", "type": "ADME, Microsome", "conditions": "read-out: Stability"}, "[9]": {"assay": "Metabolic stability in human liver microsomes assessed as parent compound remaining after 60 mins by LC-MS analysis relative to control", "type": "ADME, Microsome", "conditions": "read-out: Stability"}, "[10]": {"assay": "Metabolic stability in human liver microsomes assessed as parent compound remaining after 120 mins by LC-MS analysis relative to control", "type": "ADME, Microsome", "conditions": "read-out: Stability"}, "[11]": {"assay": "Metabolic stability in human liver microsomes assessed as parent compound remaining after 240 mins by LC-MS analysis relative to control", "type": "ADME, Microsome", "conditions": "read-out: Stability"}, "[12]": {"assay": "Drug metabolism in human liver microsomes assessed as N-(4-(4-(4-Fluorophenyl)-2-(methylsulfinyl)-1H-imidazol-5-yl)pyridin-2-yl)cyclopropanecarboxamide metabolite formation by measuring half life by LC-MS analysis", "type": "ADME, Microsome", "method_in_brief": "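Incubation with human liver microsomes for up to 4 h. Remaining parent and sulfoxide metabolite formation were followed over time, giving a half-life for the oxidation.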"}, "[13]": {"assay": "Drug metabolism in RjOrl:Swiss CD-1 mouse at 10 mg/kg, iv administered as single dose measured after 2 hrs by LC-MS relative to control", "type": "ADME, organism-based", "conditions": "in vivo", "method_in_brief": "(§2)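 Adult male RjOrl:Swiss CD-1 mice got one intravenous dose of 10 mg/kg. Plasma was sampled at 10, 30 and 120 min. After the last sample the mice were sacrificed and brains dissected. Blood and brain samples were prepared and analysed by LC-MS for parent and sulfoxide metabolite; brain levels reported as ng/g.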"}, "Blood": {"test_system": "Blood", "assay": "Inhibition of LPS-induced TNFalpha production in human whole blood preincubated with compound for 15 mins followed by LPS addition measured after 2.5 hrs by ELISA", "type": "functional, tissue-based"}, "CYP1A2": {"molecular_target": "CYP1A2 (Homo sapiens, UniProt P05177)", "sequence (P05177 whole entry)": "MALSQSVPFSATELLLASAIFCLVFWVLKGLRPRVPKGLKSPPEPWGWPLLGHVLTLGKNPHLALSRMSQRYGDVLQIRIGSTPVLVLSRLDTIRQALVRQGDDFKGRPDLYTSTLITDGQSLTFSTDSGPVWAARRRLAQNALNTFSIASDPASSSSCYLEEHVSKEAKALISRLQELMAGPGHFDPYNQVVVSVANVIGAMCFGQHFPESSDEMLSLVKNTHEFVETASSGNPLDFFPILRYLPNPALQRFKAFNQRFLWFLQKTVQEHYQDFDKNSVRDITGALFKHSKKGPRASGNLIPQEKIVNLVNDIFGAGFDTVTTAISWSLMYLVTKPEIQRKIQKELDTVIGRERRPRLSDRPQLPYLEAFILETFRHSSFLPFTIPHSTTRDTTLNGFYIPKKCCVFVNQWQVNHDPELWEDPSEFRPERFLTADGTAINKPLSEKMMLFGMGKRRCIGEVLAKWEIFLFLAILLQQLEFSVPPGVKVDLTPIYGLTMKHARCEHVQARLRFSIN", "assay": "Inhibition of human recombinant CYP1A2 expressed in baculovirus infected insect cells using 3-cyano-7-ethoxycoumarin as substrate at 10 uM in presence of NADPH by fluorimetric analysis relative to control", "type": "ADME", "conditions": "probe 3-cyano-7-ethoxycoumarin"}, "CYP2C9": {"molecular_target": "CYP2C9 (Homo sapiens, UniProt P11712)", "sequence (P11712 whole entry)": "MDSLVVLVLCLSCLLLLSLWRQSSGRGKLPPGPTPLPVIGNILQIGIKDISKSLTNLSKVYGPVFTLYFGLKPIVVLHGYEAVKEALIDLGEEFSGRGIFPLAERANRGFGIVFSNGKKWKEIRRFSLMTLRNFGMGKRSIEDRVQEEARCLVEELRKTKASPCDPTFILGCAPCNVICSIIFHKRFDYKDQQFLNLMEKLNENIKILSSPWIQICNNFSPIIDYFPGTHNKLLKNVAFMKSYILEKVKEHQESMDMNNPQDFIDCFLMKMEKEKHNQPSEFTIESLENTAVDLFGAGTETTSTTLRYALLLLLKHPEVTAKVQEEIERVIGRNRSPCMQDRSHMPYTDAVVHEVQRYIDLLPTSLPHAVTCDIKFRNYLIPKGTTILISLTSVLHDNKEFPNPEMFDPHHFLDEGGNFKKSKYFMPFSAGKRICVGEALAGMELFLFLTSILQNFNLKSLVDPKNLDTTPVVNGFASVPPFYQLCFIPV", "assay": "Inhibition of human recombinant CYP2C9 expressed in baculovirus infected insect cells using OOMR as substrate at 10 uM in presence of NADPH by fluorimetric analysis relative to control", "type": "ADME", "conditions": "probe OOMR"}, "Cytochrome P450 2C19": {"molecular_target": "Cytochrome P450 2C19 (Homo sapiens, UniProt P33261)", "sequence (P33261 whole entry)": "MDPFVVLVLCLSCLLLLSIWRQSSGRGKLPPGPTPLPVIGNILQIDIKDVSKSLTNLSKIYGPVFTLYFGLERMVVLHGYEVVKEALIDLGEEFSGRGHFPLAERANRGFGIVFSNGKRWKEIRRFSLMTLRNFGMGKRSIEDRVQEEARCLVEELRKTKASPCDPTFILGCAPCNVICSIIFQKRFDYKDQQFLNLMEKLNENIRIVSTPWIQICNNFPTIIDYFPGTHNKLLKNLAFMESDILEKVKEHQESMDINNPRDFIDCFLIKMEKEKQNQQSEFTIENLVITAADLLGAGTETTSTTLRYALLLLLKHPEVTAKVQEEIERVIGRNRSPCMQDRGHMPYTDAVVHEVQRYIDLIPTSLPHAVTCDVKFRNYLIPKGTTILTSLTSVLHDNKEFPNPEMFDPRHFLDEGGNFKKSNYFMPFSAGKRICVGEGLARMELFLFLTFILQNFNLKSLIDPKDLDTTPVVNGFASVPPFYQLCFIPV", "assay": "Inhibition of human recombinant CYP2C19 expressed in baculovirus infected insect cells using EOMCC as substrate in presence of NADPH by fluorimetric analysis relative to control", "type": "ADME", "conditions": "recombinant enzyme"}, "CYP2D6": {"molecular_target": "CYP2D6 (Homo sapiens, UniProt P10635)", "sequence (P10635 whole entry)": "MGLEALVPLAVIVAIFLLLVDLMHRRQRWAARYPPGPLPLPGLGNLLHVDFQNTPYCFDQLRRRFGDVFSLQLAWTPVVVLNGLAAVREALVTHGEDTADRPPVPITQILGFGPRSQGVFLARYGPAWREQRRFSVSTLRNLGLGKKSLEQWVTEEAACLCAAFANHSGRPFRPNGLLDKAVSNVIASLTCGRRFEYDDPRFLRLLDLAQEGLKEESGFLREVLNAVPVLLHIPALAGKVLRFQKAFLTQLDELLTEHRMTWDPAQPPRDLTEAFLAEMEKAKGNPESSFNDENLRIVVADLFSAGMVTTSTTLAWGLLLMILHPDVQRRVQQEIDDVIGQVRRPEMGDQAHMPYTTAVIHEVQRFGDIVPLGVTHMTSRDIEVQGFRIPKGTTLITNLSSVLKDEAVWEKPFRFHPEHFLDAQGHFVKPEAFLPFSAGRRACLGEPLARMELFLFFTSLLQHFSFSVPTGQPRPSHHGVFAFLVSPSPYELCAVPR", "assay": "Inhibition of human recombinant CYP2D6 expressed in baculovirus infected insect cells using EOMCC as substrate at 10 uM in presence of NADPH by fluorimetric analysis relative to control", "type": "ADME", "conditions": "probe EOMCC"}, "CYP3A4": {"molecular_target": "CYP3A4 (Homo sapiens, UniProt P08684)", "sequence (P08684 whole entry)": "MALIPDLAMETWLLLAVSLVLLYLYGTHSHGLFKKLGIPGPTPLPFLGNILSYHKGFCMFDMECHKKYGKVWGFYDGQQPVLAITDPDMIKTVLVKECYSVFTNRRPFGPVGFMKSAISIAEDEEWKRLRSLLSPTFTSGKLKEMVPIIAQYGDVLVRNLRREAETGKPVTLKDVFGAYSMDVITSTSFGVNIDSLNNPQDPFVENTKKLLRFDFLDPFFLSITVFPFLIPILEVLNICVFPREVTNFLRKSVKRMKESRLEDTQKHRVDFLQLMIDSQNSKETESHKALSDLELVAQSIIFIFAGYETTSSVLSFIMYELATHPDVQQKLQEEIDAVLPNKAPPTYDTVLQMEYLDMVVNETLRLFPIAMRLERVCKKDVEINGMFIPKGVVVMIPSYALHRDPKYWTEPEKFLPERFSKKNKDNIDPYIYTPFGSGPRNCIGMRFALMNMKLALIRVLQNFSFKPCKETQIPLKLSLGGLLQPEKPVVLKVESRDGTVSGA", "assay": "Inhibition of human recombinant CYP3A4 expressed in baculovirus infected insect cells using BOMR as substrate at 10 uM in presence of NADPH by fluorimetric analysis relative to control", "type": "ADME", "conditions": "probe BOMR"}, "hERG (KCNH2)": {"molecular_target": "hERG (KCNH2) (Homo sapiens, UniProt Q12809)", "sequence (Q12809 whole entry)": "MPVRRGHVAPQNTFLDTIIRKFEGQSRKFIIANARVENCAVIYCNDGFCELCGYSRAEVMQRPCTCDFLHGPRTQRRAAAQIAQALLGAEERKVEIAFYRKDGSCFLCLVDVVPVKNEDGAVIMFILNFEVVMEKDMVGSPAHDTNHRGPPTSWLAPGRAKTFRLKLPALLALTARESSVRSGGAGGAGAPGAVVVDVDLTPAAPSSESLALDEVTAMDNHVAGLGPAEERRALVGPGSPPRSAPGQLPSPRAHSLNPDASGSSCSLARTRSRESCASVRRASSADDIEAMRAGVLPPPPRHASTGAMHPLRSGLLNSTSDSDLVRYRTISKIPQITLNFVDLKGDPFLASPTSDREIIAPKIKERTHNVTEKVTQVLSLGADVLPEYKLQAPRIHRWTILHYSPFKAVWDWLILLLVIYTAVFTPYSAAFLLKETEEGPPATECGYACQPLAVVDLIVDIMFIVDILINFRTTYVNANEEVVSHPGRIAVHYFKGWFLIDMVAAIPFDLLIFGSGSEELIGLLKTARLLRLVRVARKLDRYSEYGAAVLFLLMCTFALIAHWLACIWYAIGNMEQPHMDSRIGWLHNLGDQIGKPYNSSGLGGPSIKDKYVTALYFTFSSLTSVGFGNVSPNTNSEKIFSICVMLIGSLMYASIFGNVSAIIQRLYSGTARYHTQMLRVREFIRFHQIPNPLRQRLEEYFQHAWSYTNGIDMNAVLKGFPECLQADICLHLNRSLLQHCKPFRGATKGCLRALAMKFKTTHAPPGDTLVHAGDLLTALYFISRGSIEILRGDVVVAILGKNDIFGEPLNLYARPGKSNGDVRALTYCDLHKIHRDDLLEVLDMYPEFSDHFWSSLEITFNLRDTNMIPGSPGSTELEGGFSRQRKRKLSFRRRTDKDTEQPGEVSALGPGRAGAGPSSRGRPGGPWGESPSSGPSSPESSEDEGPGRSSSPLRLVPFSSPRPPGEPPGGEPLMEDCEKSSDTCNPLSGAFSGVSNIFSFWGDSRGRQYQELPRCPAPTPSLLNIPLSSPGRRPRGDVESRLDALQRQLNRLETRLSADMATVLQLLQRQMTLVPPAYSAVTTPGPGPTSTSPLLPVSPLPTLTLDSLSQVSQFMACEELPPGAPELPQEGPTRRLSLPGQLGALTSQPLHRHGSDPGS", "assay": "Inhibition of tracer Red binding to human ERG expressed in membranes at 10 uM after 4 hrs by fluorescence polarization assay relative to control", "conditions": "membranes expressing human ERG, probe tracer Red"}, "[14]": {"assay": "Solubility of the compound in PBS buffer at pH 7.8 after 1 hr by HPLC analysis", "type": "physicochemical"}, "[15]": {"assay": "Drug metabolism in RjOrl:Swiss CD-1 mouse assessed as ratio of compound to N-(4-(4-(4-Fluorophenyl)-2-(methylsulfinyl)-1H-imidazol-5-yl)pyridin-2-yl)cyclopropanecarboxamide metabolite level at 10 mg/kg, iv administered as single dose measured after 10 mins by LC-MS analysis", "type": "ADME, organism-based", "conditions": "in vivo", "method_in_brief": "as §2"}, "[16]": {"assay": "Metabolic stability in human liver microsomes assessed as parent compound remaining after 180 mins by LC-MS analysis relative to control", "type": "ADME, Microsome", "conditions": "read-out: Stability"}},
  "data": [
    {"smiles": "CSc1nc(-c2ccc(F)cc2)c(-c2ccnc(NC(=O)C3CC3)c2)[nH]1", "values": [
      {"measurement": "IC50", "setting": "[1]", "result": 24, "unit": "nM"},
      {"measurement": "IC50", "setting": "[2]", "result": "18.5 to 40", "unit": "nM"},
      {"measurement": "IC50", "setting": "[3]", "result": 300, "unit": "nM"},
      {"measurement": "IC50", "setting": "[4]", "result": 174, "unit": "nM"},
      {"measurement": "IC50", "setting": "[5]", "result": 423, "unit": "nM"},
      {"measurement": "remaining at 10 min", "setting": "[6]", "result": 98.8, "unit": "%"},
      {"measurement": "remaining at 20 min", "setting": "[7]", "result": 97.9, "unit": "%"},
      {"measurement": "remaining at 0.5 h", "setting": "[8]", "result": 89.6, "unit": "%"},
      {"measurement": "remaining at 1 h", "setting": "[9]", "result": 81.8, "unit": "%"},
      {"measurement": "remaining at 2 h", "setting": "[10]", "result": 65.9, "unit": "%"},
      {"measurement": "remaining at 4 h", "setting": "[11]", "result": 44, "unit": "%"},
      {"measurement": "t1/2", "setting": "[12]", "result": 3.17, "unit": "h"},
      {"measurement": "Drug metabolism", "setting": "[13]", "result": "Metabolite_Detected"},
      {"measurement": "IC50", "setting": "Blood", "result": 541, "unit": "nM"},
      {"measurement": "inhibition at 10 µM", "setting": "CYP1A2", "result": 88.4, "unit": "%"},
      {"measurement": "inhibition at 10 µM", "setting": "CYP2C9", "result": 77.7, "unit": "%"},
      {"measurement": "inhibition (INH)", "setting": "Cytochrome P450 2C19", "result": 56.1, "unit": "%"},
      {"measurement": "inhibition at 10 µM", "setting": "CYP2D6", "result": 14.6, "unit": "%"},
      {"measurement": "inhibition at 10 µM", "setting": "CYP3A4", "result": 75.6, "unit": "%"},
      {"measurement": "inhibition at 4 h, 10 µM", "setting": "hERG (KCNH2)", "result": 30.1, "unit": "%"},
      {"measurement": "solubility at 1 h", "setting": "[14]", "result": 51, "unit": "µg/mL"},
      {"measurement": "Ratio", "setting": "[15]", "result": 0.5},
      {"measurement": "remaining at 3 h", "setting": "[16]", "result": 52.1, "unit": "%"}
    ]}
  ]
}
